Key:
[1] = test system: A10; test: Percent decrease in fluorescence in a membrane potential assay using the A10 cell line derived from embryonic rat aorta at 0.1 uM; type: functional
How it was run: (§1)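 Postconfluent A10 cells (passage ≤20, grown in DMEM/15% FBS) equilibrated ≥15 min at 37 °C in 5 μM DiBAC₄(3) in EBSS with 20 mM HEPES, pH 7.3. Compound added from 1000X DMSO or water stocks. Fluorescence (ex 488, em 525 nm) imaged every 60 s at 37 °C from a field of about 50 cells and normalized between experiments.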

[2] = test system: A10; test: Percent decrease in fluorescence in a membrane potential assay using the A10 cell line derived from embryonic rat aorta at 1.0 uM; type: functional; how it was run: as §1
[3] = test system: A10; test: Percent decrease in fluorescence in a membrane potential assay using the A10 cell line derived from embryonic rat aorta at 0.01 uM; type: functional; how it was run: as §1
[4] = test system: A10; test: Percent decrease in fluorescence in a membrane potential assay using the A10 cell line derived from embryonic rat aorta at 0.001 uM; type: functional; how it was run: as §1
[5] = test system: A10; test: Percent decrease in fluorescence in a membrane potential assay using the A10 cell line derived from embryonic rat aorta at 10.0 uM; type: functional; how it was run: as §1
[6] = test system: Rattus norvegicus; test: Change in mean arterial pressure in anesthetized female rats at a dose of 0.30 mg/kg and a cumulative dose of 0.44 mg/kg; type: functional, Artery
How it was run: (§2)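 Fasted female Sprague-Dawley rats, 200–250 g, under iv α-chloralose/urethane/pentobarbital anesthesia. Mean arterial pressure recorded continuously through a femoral artery catheter, after 30 min postsurgical equilibration. Compound given iv in 20% DMA/saline as step doses (initial plus three higher) at 20-min intervals. ΔMAP from pretreatment averaged over 4–5 rats per group; vehicle controls pooled n = 6.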

[7] = test system: Rattus norvegicus; test: Change in heart rate in beats per minute in anesthetized female rats at a dose of 0.30 mg/kg and a cumulative dose of 0.44 mg/kg; type: functional
How it was run: (§3)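 Fasted female Sprague-Dawley rats, 200–250 g, anesthetized iv with α-chloralose 40 mg/kg, urethane 20 mg/kg and pentobarbital 20 mg/kg. Femoral vein cannulated for dosing; heart rate taken by tachograph triggered from the arterial pulse. Rectal temperature kept at 36–38 °C. Drug given iv in 20% DMA/saline as four rising bolus steps 20 min apart. ΔHR from pretreatment is the mean of 4–5 rats.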

[8] = test system: Rattus norvegicus; test: Change in mean arterial pressure in anesthetized female rats at a dose of 0.01 mg/kg and a cumulative dose of 0.01 mg/kg; type: functional, Artery; how it was run: as §2
[9] = test system: Rattus norvegicus; test: Change in heart rate in beats per minute in anesthetized female rats at a dose of 0.03 mg/kg and a cumulative dose of 0.04 mg/kg; type: functional; how it was run: as §3
[10] = test system: Rattus norvegicus; test: Change in mean arterial pressure in anesthetized female rats at a dose of 0.10 mg/kg and a cumulative dose of 0.14 mg/kg; type: functional, Artery; how it was run: as §2
[11] = test system: Rattus norvegicus; test: Change in heart rate in beats per minute in anesthetized female rats at a dose of 0.10 mg/kg and a cumulative dose of 0.14 mg/kg; type: functional; how it was run: as §3
[12] = test system: Rattus norvegicus; test: Change in heart rate in beats per minute in anesthetized female rats at a dose of 0.01 mg/kg and a cumulative dose of 0.01 mg/kg; type: functional; how it was run: as §3
[13] = test system: Rattus norvegicus; test: Change in mean arterial pressure in anesthetized female rats at a dose of 0.03 mg/kg and a cumulative dose of 0.04 mg/kg; type: functional, Artery; how it was run: as §2
[14] = test system: Rattus norvegicus; test: Change in heart rate in beats per minute in anesthetized female rats at a dose of 0.010 mg/kg and a cumulative dose of 0.014 mg/kg; type: functional; how it was run: as §3
[15] = test system: Rattus norvegicus; test: Change in heart rate in beats per minute in anesthetized female rats at a dose of 0.030 mg/kg and a cumulative dose of 0.044 mg/kg; type: functional; how it was run: as §3
[16] = test system: Rattus norvegicus; test: Change in mean arterial pressure in anesthetized female rats at a dose of 0.003 mg/kg and a cumulative dose of 0.004 mg/kg; type: functional, Artery; how it was run: as §2
[17] = test system: Rattus norvegicus; test: Change in mean arterial pressure in anesthetized female rats at a dose of 0.010 mg/kg and a cumulative dose of 0.014 mg/kg; type: functional, Artery; how it was run: as §2
[18] = test system: Rattus norvegicus; test: Change in mean arterial pressure in anesthetized female rats at a dose of 0.030 mg/kg and a cumulative dose of 0.044 mg/kg; type: functional, Artery; how it was run: as §2
[19] = test system: Rattus norvegicus; test: Change in mean arterial pressure in anesthetized female rats at a dose of 0.001 mg/kg and a cumulative dose of 0.001 mg/kg; type: functional, Artery; how it was run: as §2
[20] = test system: Rattus norvegicus; test: Change in heart rate in beats per minute in anesthetized female rats at a dose of 0.001 mg/kg and a cumulative dose of 0.001 mg/kg; type: functional; how it was run: as §3
[21] = test system: Rattus norvegicus; test: Change in heart rate in beats per minute in anesthetized female rats at a dose of 0.003 mg/kg and a cumulative dose of 0.004 mg/kg; type: functional; how it was run: as §3

CC(C)NC1=NC(=O)C2(CC(C)(C)Oc3ccc(Br)cc32)N1 (stereo unspecified)
Decrease [1]: 5%
Decrease [2]: 22%

CNC1=NC(=O)C2(CC(C)(C)Oc3ccc([N+](=O)[O-])cc32)N1 (stereo unspecified)
Decrease [3]: 15%
Decrease [4]: <5%
Decrease [1]: 38%

CC(C)(C)CNC1=NC(=O)C2(CC(C)(C)Oc3ccccc32)N1 (stereo unspecified)
Decrease [5]: 7%

CNC1=NC(=O)C2(CC(C)(C)Oc3ccc(F)cc32)N1 (stereo unspecified)
Decrease [5]: 14%
Decrease [2]: 11%

CCOC1=NC(=O)C2(CC(C)(C)Oc3ccc(Br)cc32)N1 (stereo unspecified)
Decrease [1]: 5%
Decrease [2]: 20%

CCNC1=NC(=O)C2(CC(C)(C)Oc3ccc([N+](=O)[O-])cc32)N1 (stereo unspecified)
Decrease [3]: 13%
Decrease [4]: 9%
Decrease [1]: 28%

CSC1=NC(=O)C2(CC(C)(C)Oc3ccc(F)cc32)N1 (stereo unspecified)
Decrease [5]: 27%
Decrease [2]: 9%

CCCSC1=NC(=O)C2(CC(C)(C)Oc3ccc(C#N)cc32)N1 (stereo unspecified)
Decrease [1]: <5%
Decrease [2]: 17%

CCNC1=NC(=O)C2(CC(C)(C)Oc3ccc(C#N)cc32)N1 (stereo unspecified)
Decrease [1]: 8%
Decrease [2]: 25%

CC(C)NC1=NC(=O)C2(CC(C)(C)Oc3ccc(C#N)cc32)N1 (stereo unspecified)
Decrease [1]: <5%
Decrease [2]: 10%

CCNC1=NC(=O)C2(CC(C)(C)Oc3ccc(F)cc32)N1 (stereo unspecified)
Delta MAP [6]: -44.6 mmHg
Delta HR [7]: 45.6 beats min-1
Decrease [1]: 19%
Delta MAP [8]: -7.1 mmHg
Delta HR [9]: 1.7 beats min-1
Delta MAP [10]: -28 mmHg
Delta HR [11]: 38 beats min-1
Delta HR [12]: -0.4 beats min-1
Decrease [2]: 24%
Delta MAP [13]: -10.7 mmHg

CCSC1=NC(=O)C2(CC(C)(C)Oc3ccc(Br)cc32)N1 (stereo unspecified)
Decrease [3]: 11%
Delta MAP [6]: -25 mmHg
Delta HR [7]: 17.5 beats min-1
Decrease [4]: 7%
Decrease [1]: 18%
Delta MAP [8]: -2.5 mmHg
Delta HR [9]: 29 beats min-1
Delta MAP [10]: -21.5 mmHg
Delta HR [11]: 16.5 beats min-1
Delta HR [12]: 15.5 beats min-1
Delta MAP [13]: -16.3 mmHg

CCOC1=NC(=O)C2(CC(C)(C)Oc3ccccc32)N1 (stereo unspecified)
Decrease [5]: <5%

CSC1=NC(=O)C2(CC(C)(C)Oc3ccc(C#N)cc32)N1 (stereo unspecified)
Decrease [5]: 25%
Decrease [2]: 5%

CSC1=NC(=O)C2(CC(C)(C)Oc3ccc([N+](=O)[O-])cc32)N1 (stereo unspecified)
Decrease [3]: 8%
Decrease [1]: 11%
Decrease [2]: 16%

CCNC1=NC(=O)C2(CC(C)(C)Oc3ccc(Br)cc32)N1 (stereo unspecified)
Decrease [1]: 26%
Decrease [2]: 19%

CNC1=NC(=O)C2(CC(C)(C)Oc3ccc(Br)cc32)N1 (stereo unspecified)
Decrease [1]: 22%
Decrease [2]: 17%

CCCNC1=NC(=O)C2(CC(C)(C)Oc3ccccc32)N1 (stereo unspecified)
Decrease [2]: 7%

CCCNC1=NC(=O)C2(CC(C)(C)Oc3ccc(C#N)cc32)N1 (stereo unspecified)
Decrease [3]: <5%
Delta MAP [6]: -70 mmHg
Delta HR [7]: 39.2 beats min-1
Decrease [1]: 21%
Delta MAP [8]: -23.6 mmHg
Delta HR [9]: 19.2 beats min-1
Delta MAP [10]: -66.2 mmHg
Delta HR [11]: 29.8 beats min-1
Delta HR [12]: 13.8 beats min-1
Decrease [2]: 27%
Delta MAP [13]: -50.8 mmHg

CCCNC1=NC(=O)C2(CC(C)(C)Oc3ccc(Br)cc32)N1 (stereo unspecified)
Decrease [3]: 12%
Delta MAP [6]: -70.6 mmHg
Delta HR [7]: 92.8 beats min-1
Decrease [1]: 28%
Delta MAP [8]: -25.6 mmHg
Delta HR [9]: 25.6 beats min-1
Delta MAP [10]: -70.1 mmHg
Delta HR [11]: 46.3 beats min-1
Delta HR [12]: 44.9 beats min-1
Delta MAP [13]: -56.7 mmHg

CSC1=NC(=O)C2(CC(C)(C)Oc3ccc(Br)cc32)N1 (stereo unspecified)
Decrease [1]: 6%
Decrease [2]: 27%

CCCNC1=NC(=O)C2(CC(C)(C)Oc3ccc([N+](=O)[O-])cc32)N1 (stereo unspecified)
Decrease [3]: 19%
Delta HR [14]: 3.8 beats min-1
Decrease [4]: 8%
Decrease [1]: 28%
Delta HR [15]: 31.8 beats min-1
Delta MAP [16]: -51.3 mmHg
Delta MAP [17]: -66 mmHg
Delta MAP [18]: -72 mmHg
Delta MAP [19]: -19.8 mmHg
Delta HR [20]: 6.8 beats min-1
Delta HR [21]: 3.3 beats min-1

CNC1=NC(=O)C2(CC(C)(C)Oc3ccc(C#N)cc32)N1 (stereo unspecified)
Decrease [1]: <5%
Decrease [2]: 19%

CCCNC1=NC(=O)C2(CC(C)(C)Oc3ccc(F)cc32)N1 (stereo unspecified)
Decrease [1]: 10%
Decrease [2]: 17%

CCCSC1=NC(=O)C2(CC(C)(C)Oc3ccc(Br)cc32)N1 (stereo unspecified)
Decrease [1]: 6%
Decrease [2]: 15%

CCOC1=NC(=O)C2(CC(C)(C)Oc3ccc(F)cc32)N1 (stereo unspecified)
Decrease [5]: 13%
Decrease [2]: <5%

CCSC1=NC(=O)C2(CC(C)(C)Oc3ccc(C#N)cc32)N1 (stereo unspecified)
Decrease [5]: 24%
Decrease [2]: 6%

CSC1=NC(=O)C2(CC(C)(C)Oc3ccccc32)N1 (stereo unspecified)
Decrease [5]: <5%

CC(C)NC1=NC(=O)C2(CC(C)(C)Oc3ccc(F)cc32)N1 (stereo unspecified)
Decrease [5]: 22%
Decrease [2]: 5%

CC(C)NC1=NC(=O)C2(CC(C)(C)Oc3ccccc32)N1 (stereo unspecified)
Decrease [5]: 13%

CC1(C)Oc2ccc(C#N)cc2C(N2CCCC2=O)C1O (stereo unspecified) [CROMAKALIM]
Delta MAP [6]: -52.7 mmHg
Delta HR [7]: 63 beats min-1
Decrease [1]: <5%
Delta MAP [8]: -14.7 mmHg
Delta HR [9]: 53.4 beats min-1
Delta MAP [10]: -36.1 mmHg
Delta HR [11]: 65.6 beats min-1
Delta HR [12]: 33.8 beats min-1
Decrease [2]: 22%
Delta MAP [13]: -22.6 mmHg
